Laboratory results from ChEMBL document CHEMBL1121898, “Potential antiestrogens. Synthesis and evaluation of mammary tumor inhibiting activity of 1,2-dialkyl-1,2-bis(3'-hydroxyphenyl)ethanes” (1981).
Blank lines part the entries; values can stand above or below the compound they belong to. The source made the active and inactive calls. No cut-off for these calls is given here.

Legend:
Rattus norvegicus [1] = species on record: Rattus norvegicus; test: Percent change in body weight DMBA-induced hormone-dependent mammary carcinoma tumors in rats at 4.5 mg for 7 days; assay type: functional
Rattus norvegicus [2] = species on record: Rattus norvegicus; test: Final number of DMBA-induced hormone-dependent mammary carcinoma tumors in rats at 4.5 mg; assay type: functional
Procedure, shortened: (§1)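 Sprague-Dawley rats carrying DMBA-induced, hormone-dependent mammary adenocarcinoma, at least one tumor >140 mm², were placed in groups of ten. Compounds were given sc, with doses in mg/kg: a single daily dose Monday to Thursday and a double dose on Friday. Ovariectomy served as a comparator group. New tumors arising during the test were counted.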

[3] = biological target: T1, Estrogen receptor (Mus musculus) (UniProt O08537+P19785); test: Estrogenic activity in uterotrophic test in mice at 3 ug; assay type: functional
T1 sequence (O08537 whole entry, looked up): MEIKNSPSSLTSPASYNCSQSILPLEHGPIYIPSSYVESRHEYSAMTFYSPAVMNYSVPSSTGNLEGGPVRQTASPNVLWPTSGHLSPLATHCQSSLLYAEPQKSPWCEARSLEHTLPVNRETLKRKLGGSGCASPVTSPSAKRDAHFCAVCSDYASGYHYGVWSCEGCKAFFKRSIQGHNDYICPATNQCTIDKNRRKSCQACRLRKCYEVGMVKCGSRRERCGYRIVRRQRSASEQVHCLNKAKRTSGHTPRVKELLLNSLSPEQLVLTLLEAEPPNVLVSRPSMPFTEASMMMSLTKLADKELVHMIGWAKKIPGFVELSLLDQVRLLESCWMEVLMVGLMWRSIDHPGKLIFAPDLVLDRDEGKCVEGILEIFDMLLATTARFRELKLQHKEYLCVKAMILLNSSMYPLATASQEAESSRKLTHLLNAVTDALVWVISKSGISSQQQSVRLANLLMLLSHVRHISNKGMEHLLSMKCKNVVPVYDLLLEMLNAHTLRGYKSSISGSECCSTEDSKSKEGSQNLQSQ
T1 sequence (P19785 whole entry, looked up): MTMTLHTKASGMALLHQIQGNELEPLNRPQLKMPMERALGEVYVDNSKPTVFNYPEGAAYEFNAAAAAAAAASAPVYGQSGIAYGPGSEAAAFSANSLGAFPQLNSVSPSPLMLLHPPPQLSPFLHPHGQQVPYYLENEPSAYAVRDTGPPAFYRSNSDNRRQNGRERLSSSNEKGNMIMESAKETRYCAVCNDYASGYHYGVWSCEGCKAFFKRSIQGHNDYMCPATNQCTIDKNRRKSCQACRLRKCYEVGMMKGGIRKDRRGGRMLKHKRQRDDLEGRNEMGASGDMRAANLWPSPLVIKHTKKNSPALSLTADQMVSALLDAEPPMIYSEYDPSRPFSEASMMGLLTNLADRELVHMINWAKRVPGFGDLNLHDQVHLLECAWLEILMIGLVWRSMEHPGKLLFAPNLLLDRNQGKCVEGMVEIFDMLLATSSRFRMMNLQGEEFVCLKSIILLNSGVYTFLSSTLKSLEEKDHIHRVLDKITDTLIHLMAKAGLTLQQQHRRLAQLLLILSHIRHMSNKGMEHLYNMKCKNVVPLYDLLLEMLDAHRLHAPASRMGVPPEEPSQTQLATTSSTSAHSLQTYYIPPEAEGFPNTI
Procedure, shortened: (§2)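 Uterine growth stimulation in immature female NMRI mice, 20 days old (14.5 ± 1.2 g), 10 per group. Test compound in 0.1 mL olive oil was given sc daily for 3 days. Uteri were excised 24 h after the final injection and weighed. Effect is reported as mean ± SD.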

[4] = biological target: T1, Estrogen receptor (Mus musculus); test: Estrogenic activity in uterotrophic test in mice at 90 ug; assay type: functional
Procedure, shortened: (§3)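 Immature (20-day-old) female NMRI mice, 14.5 ± 1.2 g, randomized into groups of 10. Given the test compound sc daily for 3 days in 0.1 mL olive oil. Uteri removed 24 h after the last injection; uterine weight taken as the read-out, means ± SD. Dose in μg.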

Rattus norvegicus [5] = species on record: Rattus norvegicus; test: Progression of DMBA-induced hormone-dependent mammary carcinoma tumors in rats at 2.25 mg; assay type: functional
[6] = biological target: T1, Estrogen receptor (Mus musculus); test: Antiestrogenic activity in uterotrophic test in mice at 0 ug; assay type: functional
Procedure, shortened: (§4)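 Immature female NMRI mice, 20 days old (14.5 ± 1.2 g), randomly grouped 10 per group. Each received a daily sc injection for 3 days of 0.1 mL olive oil solution containing test compound, together with estrone to stimulate uterine growth. Uteri were removed 24 h after the last injection and weighed. Results are reported as % inhibition of the estrone-stimulated uterine weight gain, mean ± SD.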

Rattus norvegicus [7] = species on record: Rattus norvegicus; test: Number of DMBA-induced hormone-dependent mammary carcinoma tumors in ovariectomised rats; assay type: functional
Procedure, shortened: (§5)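 DMBA-induced, hormone-dependent mammary adenocarcinoma in SD rats, with ovariectomy as the treatment. Rats bearing at least one tumor >140 mm² were placed in groups of ten. Tumors were counted at the start and as new tumors. Responses were scored as complete remission, partial remission (≥50% size reduction), no change or progression, with % change in tumor area and body weight.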

Rattus norvegicus [8] = species on record: Rattus norvegicus; test: Initial tumor number of DMBA-induced hormone-dependent mammary carcinoma in rats at 9 mg; assay type: functional
Procedure, shortened: (§6)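 DMBA-induced, hormone-dependent mammary adenocarcinoma in SD rats. Rats bearing at least one tumor >140 mm² were placed in groups of ten. Compound was given sc as a single dose (mg/kg) daily Monday–Thursday and a double dose on Friday. Tumors were counted at the start and as new tumors; responses were scored as complete remission (not palpable), partial remission (≥50% reduction), no change or progression. Tumor area and body weight were recorded as % change.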

Rattus norvegicus [9] = species on record: Rattus norvegicus; test: Progression of DMBA-induced hormone-dependent mammary carcinoma tumors in rats at 4.5 mg; assay type: functional
[10] = biological target: T1, Estrogen receptor (Mus musculus); test: Inhibitory activity in mouse uterine weight test at 500 ug; assay type: functional
Procedure, shortened: (§7)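 Immature female NMRI mice, 20 days old (14.5 ± 1.2 g), in random groups of 10. They received sc injections daily for 3 days of 0.1 mL olive oil containing test compound, with estrone 0.1 μg given to stimulate uterine growth. Uteri were removed 24 h after the last injection and weighed (mean ± SD). Result is percent inhibition of the estrone-stimulated uterine weight gain.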

Rattus norvegicus [11] = species on record: Rattus norvegicus; test: Percent unchanged tumor size of DMBA-induced hormone-dependent mammary carcinoma tumors in rats at 9 mg; assay type: functional
[12] = biological target: T1, Estrogen receptor (Mus musculus); test: Estrogenic activity in uterotrophic test in mice at 9 ug; assay type: functional; procedure, shortened: as §3
Rattus norvegicus [13] = species on record: Rattus norvegicus; test: Percent unchanged tumor size of DMBA-induced hormone-dependent mammary carcinoma tumors in ovarectiemised rats; assay type: functional; procedure, shortened: as §5
Rattus norvegicus [14] = species on record: Rattus norvegicus; test: Percent change in body weight DMBA-induced hormone-dependent mammary carcinoma tumors in rats at 9 mg for 7 days; assay type: functional
[15] = biological target: T1, Estrogen receptor (Mus musculus); test: Inhibitory activity in mouse uterine weight test at 5 ug; assay type: functional
Procedure, shortened: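 Antiuterotrophic (Dorfman) assay in immature 20-day-old female NMRI mice, groups of 10. Uterine growth was stimulated with estrone (0.1 μg) and the test compound was given alongside it, sc daily for 3 days in 0.1 mL olive oil. Uteri were taken 24 h after the last dose. Uterine weight is reported as means ± SD and inhibition as % of the estrone-stimulated response.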

[16] = biological target: T1, Estrogen receptor (Mus musculus); test: Antiestrogenic activity in uterotrophic test in mice at 25 ug (experiment 2); assay type: functional; procedure, shortened: as §4
MCF7 = test: Inhibition of estrogen receptor positive MCF-7 cell proliferation as cell number after 10 days at 10e-7 M with 10e-7 M 17-beta-estradiol; assay type: functional, Homo sapiens
Procedure, shortened: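 MCF-7 cells were grown in McCoy's 5a medium with fetal bovine serum stripped by DCC (0.5 h, 45 °C). Compounds were dissolved in ethanol (final ≤0.5%) and diluted in complete medium. Cells were seeded at 5×10^4 cells/plate. On day 10, three replicate plates per group were counted by Coulter counter, three counts per plate. Percent T/C = test/control. In a retest, compounds were given at 10^-7 M with 17β-estradiol at 10^-7 or 10^-8 M.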

Rattus norvegicus [17] = species on record: Rattus norvegicus; test: Percent change in DMBA-induced hormone-dependent mammary carcinoma tumor area at 1 mg after 28 days; assay type: functional; procedure, shortened: as §6
Rattus norvegicus [18] = species on record: Rattus norvegicus; test: Progression of DMBA-induced hormone-dependent mammary carcinoma tumors in rats at 4 mg; assay type: functional
Mus musculus [19] = species on record: Mus musculus; test: Vaginal cornification test in mice at 2.5 ug; predominant cellular component leucocytes (diestrus); assay type: functional, organism-based
Rattus norvegicus [20] = species on record: Rattus norvegicus; test: Percent change in body weight DMBA-induced hormone-dependent mammary carcinoma tumors in rats at 18 mg for 7 days; assay type: functional; details: in the assay text read “at 1 mg” for “at 18 mg”; procedure, shortened: as §6
[21] = biological target: T1, Estrogen receptor (Mus musculus); test: Inhibitory activity in mouse uterine weight test at 500 ug (experiment 2); assay type: functional; procedure, shortened: as §7
[22] = biological target: T1, Estrogen receptor (Mus musculus); test: Antiestrogenic activity in uterotrophic test in mice at 2.5 ug (experiment 1)
Rattus norvegicus [23] = species on record: Rattus norvegicus; test: Partial remission of DMBA-induced hormone-dependent mammary carcinoma tumors in rats at 2 mg; assay type: functional; procedure, shortened: as §6
[24] = biological target: T1, Estrogen receptor (Mus musculus); test: Antiestrogenic activity in uterotrophic test in mice at 500 ug (experiment 2); assay type: functional; procedure, shortened: as §4
[25] = biological target: T1, Estrogen receptor (Mus musculus); test: Estrogenic activity in uterotrophic test in mice at 0.8 ug (experiment 1); assay type: functional; procedure, shortened: as §2
Mus musculus [26] = species on record: Mus musculus; test: Predominant components of vaginal smear at a compound concentration of 50 ug was determined using vaginal cornification test; leucocytes (</= 50%), nucleated and cornified, nucleated cellscharacteristic of antiestrogens; assay type: functional, organism-based
[27] = biological target: T1, Estrogen receptor (Mus musculus); test: Antiestrogenic activity in uterotrophic test in mice at 2.5 ug (experiment 1); assay type: functional; procedure, shortened: as §4
Rattus norvegicus [28] = species on record: Rattus norvegicus; test: Final number of DMBA-induced hormone-dependent mammary carcinoma tumors in rats at 1 mg; assay type: functional; procedure, shortened: as §1
Rattus norvegicus [29] = species on record: Rattus norvegicus; test: Initial tumor number of DMBA-induced hormone-dependent mammary carcinoma in rats at 2 mg; assay type: functional; procedure, shortened: as §6
Rattus norvegicus [30] = species on record: Rattus norvegicus; test: Percent unchanged tumor size of DMBA-induced hormone-dependent mammary carcinoma tumors in rats at 1 mg; assay type: functional
[31] = biological target: T1, Estrogen receptor (Mus musculus); test: Antiestrogenic activity in uterotrophic test in mice at 5 ug (experiment 1); assay type: functional; procedure, shortened: as §4
Rattus norvegicus [32] = species on record: Rattus norvegicus; test: Final number of DMBA-induced hormone-dependent mammary carcinoma tumors in rats at 4 mg; assay type: functional; procedure, shortened: as §1
Rattus norvegicus [33] = species on record: Rattus norvegicus; test: Percent change in DMBA-induced hormone-dependent mammary carcinoma tumor area at 4 mg after 28 days; assay type: functional; procedure, shortened: as §6

Effect [3]: 13.6
Effect [4]: 17.6
Effect [6]: 9.9
inhibition [10]: 50%
Effect [12]: 13.9
inhibition [15]: 26%
Compound: CCCC(c1cccc(O)c1)C(CCC)c1cccc(O)c1 (centres undefined)
Change (Rattus norvegicus [1]): -1.1%
No. of tumors (Rattus norvegicus [2]): 6
Tumors (Rattus norvegicus [5]): 54%
No. of tumors (Rattus norvegicus [7]): 2
No. of tumors (Rattus norvegicus [8]): 22
Tumors (Rattus norvegicus [9]): 36%
Tumors (Rattus norvegicus [11]): 9%
Tumors (Rattus norvegicus [13]): 0%
Change (Rattus norvegicus [14]): -2.7%

Effect [16]: 28.1
inhibition [21]: 40%
% inhibition [22]: 27%
Effect [24]: 30.9
Effect [25]: 11.8
Effect [27]: 29.5
Effect [31]: 23.5
Compound: CCC(c1cccc(O)c1)C(CC)c1cccc(O)c1 (stereo in doubt; 20)
Cell number (MCF7): 5600
Change (Rattus norvegicus [17]): 47%
Tumors (Rattus norvegicus [18]): 10%
Activity (Mus musculus [19]): inactive
Change (Rattus norvegicus [20]): -1.6%
Tumors (Rattus norvegicus [23]): 30%
Activity (Mus musculus [26]): Weak activity
No. of tumors (Rattus norvegicus [28]): 29
No. of tumors (Rattus norvegicus [29]): 30
Tumors (Rattus norvegicus [30]): 35%
No. of tumors (Rattus norvegicus [32]): 11
Change (Rattus norvegicus [33]): -75%
